Screens from PubChem BioAssay.
UPR CHOP act = apoptotic UPR (CHOP) activation | activation, % at 10 µM | AID 449763 | 330,000 tested, 0.34% active | CHO-CHOP luciferase reporter, luminescence; percent of tunicamycin response over DMSO baseline;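 active = at 10 µM dose, activation of 40% or more, normalized to positive control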;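 also: 100% = tunicamycin at 10 µg/mL and 0% = DMSO alone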
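Dosing – one dose, 10 µM in 0.5% DMSO · System – CHO-CHOP cells, stable luciferase reporter of PERK-eIF2a-CHOP signalling · Input – 500 cells/well · Control set – tunicamycin 10 µg/mL final as positive, DMSO-only wells as negative · Timing – 6 h compound treatment, 37 °C · Measure – % activation vs tunicamycin · Technique – luminescence read with Steady-Glo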
Jurkat NFkB inh = inhibitors of the PMA/ionomycin-induced NF-kB reporter in Jurkat cells; PMA/ionomycin-induced NF-kB luciferase reporter, luminescence; 330,000 tested, 0.53% active; inhibition, % at 4 µM; in the data active = inhibition above about 50%
XBP1 UPR activ = activators of adaptive arm of unfolded protein response (XBP1) | CHO-XBP1 luciferase reporter, IRE1-XBP1 UPR activation, luminescence; percent of tunicamycin response, DMSO as zero | activation, % at 20 µM | 330,000 tested, 0.33% active | AID 463104;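 active = versus positive control, 20 µM dose yields 30% or more activation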;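 also: 100% = tunicamycin at 10 µg/mL and 0% = DMSO only wells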
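Material: CHO cell line with stable XBP1 luciferase reporter; buffer or medium: F12 medium containing 10% fetal bovine serum; compound: single point, 20 µM final compound, 1% DMSO; incubation: 6 h treatment, 37 °C; measured by: glow luminescence from Steady-Glo reagent; evaluation: activation, % of tunicamycin; control set: tunicamycin high, DMSO low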
697 NFkB inh = lowers PMA/ionomycin-induced NF-kB signal in 697 B cells. 697 B-cell NF-kB luciferase reporter, 16 h. inhibition, % at 4 µM. 330,000 tested, 0.33% active. AID 435022; in the data active = inhibition above about 35%
CRFR2-BP antag = antagonists of CRF-binding protein/CRF-R2 receptor complex; 350,000 tested, 0.59% active; AID 588475; HEK293 CRF-R2/CRF-BP, CRF-induced calcium fluorescence; inhibition, % at 11.8 µM;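 active = inhibition of the ligand-induced calcium signal above about 50% at the single tested concentration, limit read from the data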
* marks the source's active call; other numbers are inactive results. Most compounds without a hit are left out; they make up all but 1.8% or so of the library.

Screening Cc1ccc(S(=O)(=O)N2CC(O)C[C@H]2C(=O)OCC(=O)Nc2ccc(N3CCCCC3)cc2)cc1C (some centres undefined) returned UPR CHOP act -0.5, Jurkat NFkB inh 2.4, XBP1 UPR activ 2.2, 697 NFkB inh -4.1 and CRFR2-BP antag -20.5.
Screening COc1ccc([C@H]2CC(=O)C=C(/C=C/Cc3ccccc3)C2)cc1 returned UPR CHOP act 2.9, Jurkat NFkB inh -2.1, XBP1 UPR activ 3.1, 697 NFkB inh -0.3 and CRFR2-BP antag 1.3.
Screening CCOC(=O)c1cnc(-n2nc(C)cc2C)nc1NNc1ncc(-c2ccccc2)cn1 returned UPR CHOP act -1.4, Jurkat NFkB inh 4.7, XBP1 UPR activ -0.4, 697 NFkB inh -1.4 and CRFR2-BP antag 16.1.
Screening O=C(Cc1ccc(Cl)cc1Cl)OCC(=O)N1CCCCC1 returned UPR CHOP act -0.8, Jurkat NFkB inh 15.4, XBP1 UPR activ 3.5, 697 NFkB inh 3.0 and CRFR2-BP antag -7.1.
`Cc1cc(S(=O)(=O)NC2CCCCC2)ccc1OCC(=O)NCC1CCCO1` (centres undefined) gave UPR CHOP act 1.1, Jurkat NFkB inh -13.9, XBP1 UPR activ -3.2, 697 NFkB inh 12.3 and CRFR2-BP antag 57.1*.
For CCOC(=O)C1=C(N)n2c(s/c(=C\c3ccncc3)c2=O)=C(C(=O)OCC)C1c1ccncc1 (centres undefined) the results were UPR CHOP act 3.2, Jurkat NFkB inh -5.8, XBP1 UPR activ 24.9, 697 NFkB inh 8.6 and CRFR2-BP antag 11.7.
For Cc1ccccc1Cn1ccc(NC(=O)c2cc3ncc(Br)cn3n2)n1 the results were UPR CHOP act -3.7, Jurkat NFkB inh -6.2, XBP1 UPR activ -1.5, 697 NFkB inh -2.6 and CRFR2-BP antag 66.0*.
`N#Cc1cccc(NCC(=O)Nc2ccc3c(c2)OCCO3)c1` gave UPR CHOP act 2.6, Jurkat NFkB inh -141.1, XBP1 UPR activ -3.0, 697 NFkB inh -70.6 and CRFR2-BP antag 80.4*.
CCOc1ccc(CN(CC)C(=O)Cc2c[nH]c3ccccc23)cc1OC was read as UPR CHOP act 2.4, Jurkat NFkB inh 11.5, XBP1 UPR activ 4.4, 697 NFkB inh -1.1 and CRFR2-BP antag 6.1.
`COc1ccc(OC(=O)c2cccc(S(=O)(=O)N3CC(C)OC(C)C3)c2)cc1` (centres undefined) gave UPR CHOP act -0.1, Jurkat NFkB inh 0.5, XBP1 UPR activ -2.1, 697 NFkB inh 9.6 and CRFR2-BP antag 4.7.
`CCn1c(C)nc2cc(C(=O)NN=Cc3ccc([N+](=O)[O-])cc3)ccc21` gave UPR CHOP act -1.6, Jurkat NFkB inh -0.9, XBP1 UPR activ -2.6, 697 NFkB inh 2.7 and CRFR2-BP antag 72.9*.
`COc1ccc(S(=O)(=O)N2CCOCC2)cc1NC(=O)c1ccncc1` gave UPR CHOP act -2.6, Jurkat NFkB inh -3.2, XBP1 UPR activ -1.1, 697 NFkB inh 19.0 and CRFR2-BP antag 2.8.
COc1ccc(N2C(=O)CC(c3ccc([N+](=O)[O-])cc3)C2=O)cc1 (centres undefined) was read as UPR CHOP act 0.8, Jurkat NFkB inh 10.2, XBP1 UPR activ -3.7, 697 NFkB inh 9.2 and CRFR2-BP antag 63.4*.
CCOC(=O)N1CCc2cc(OC)c(OC)c3c2c1cc1cc(OC)c(OC)cc13 was read as CRFR2-BP antag 2.8.
CCCCN(C(=O)CSc1ncn[nH]1)c1c(N)n(Cc2ccccc2)c(=O)[nH]c1=O was read as UPR CHOP act -2.6, Jurkat NFkB inh 2.9, XBP1 UPR activ -0.8, 697 NFkB inh 4.2 and CRFR2-BP antag 70.1*.
O=C(O)c1cccc2cccc(-c3c4ccc(=O)c(O)c-4oc4c(O)c(O)ccc34)c12 was read as CRFR2-BP antag 51.2*.
`CN(C)c1cccc(C(=O)OCC(=O)Nc2ccccc2Sc2ccccc2)c1` gave UPR CHOP act 3.0, Jurkat NFkB inh -15.8, XBP1 UPR activ -1.9, 697 NFkB inh -6.6 and CRFR2-BP antag 62.1*.
CCCC(=O)N1c2ccccc2[C@@H](N(C(C)=O)c2ccccc2)C[C@H]1C was read as UPR CHOP act 0.3, Jurkat NFkB inh -0.5, XBP1 UPR activ 1.0, 697 NFkB inh 17.6 and CRFR2-BP antag -22.9.
For CC(=O)NC(Cc1ccc(C(C)C)cc1)C(=O)NC1CCN(C(=O)c2cccc(C)c2)CC1 (centres undefined) the results were UPR CHOP act -0.1, Jurkat NFkB inh 0.6, XBP1 UPR activ 1.4, 697 NFkB inh 21.4 and CRFR2-BP antag 53.4*.
O=C(/C(N=Nc1cccc(C(F)(F)F)c1)=C(/O)c1cccs1)C(F)(F)F was read as UPR CHOP act 1.2, Jurkat NFkB inh -59.1, XBP1 UPR activ 4.0, 697 NFkB inh -113.3 and CRFR2-BP antag 12.7.
`C1=C(c2cc3ccccc3cn2)CCCC1` gave UPR CHOP act 6.8, Jurkat NFkB inh -133.2, XBP1 UPR activ 2.5, 697 NFkB inh -146.8 and CRFR2-BP antag -8.1.
For CCc1nnc(NC(=S)Nc2ccccc2)s1 the results were UPR CHOP act 5.4, Jurkat NFkB inh -15.9, XBP1 UPR activ 2.1, 697 NFkB inh -58.4 and CRFR2-BP antag 56.9*.
For Cc1ccc(-n2nc3c(c2NC(=O)c2ccc(OC(C)C)cc2)CS(=O)C3)cc1 (centres undefined) the results were UPR CHOP act -0.7, Jurkat NFkB inh -1.2, XBP1 UPR activ -2.9, 697 NFkB inh -3.8 and CRFR2-BP antag 67.7*.
Screening Cc1cccc(N2CCN(C(=O)COc3ccc4c(C)cc(=O)oc4c3C)CC2)c1C returned UPR CHOP act -2.6, Jurkat NFkB inh 14.5, XBP1 UPR activ -5.8, 697 NFkB inh -20.0 and CRFR2-BP antag -25.5.
Screening O=C(COC(=O)c1cnc(Cl)c(Cl)c1)NCCC1=CCCCC1 returned UPR CHOP act 0.2, Jurkat NFkB inh 4.2, XBP1 UPR activ -2.4, 697 NFkB inh -6.2 and CRFR2-BP antag 86.4*.
CCOC(=O)C1=NN(c2ccccc2)C2=NC(C)=C(C(=O)OC)C(c3cccs3)N12 (centres undefined) was read as UPR CHOP act -2.4, Jurkat NFkB inh 15.2, XBP1 UPR activ 0.6, 697 NFkB inh 4.4 and CRFR2-BP antag 75.4*.
Cc1c(C(=O)O)sc(S(=O)(=O)N2CCN(C(=O)Cc3ccc(F)cc3)CC2)c1C(=O)O was read as UPR CHOP act 0.1, Jurkat NFkB inh -8.6, XBP1 UPR activ 2.8, 697 NFkB inh 12.9 and CRFR2-BP antag 51.9*.
O=C1CCc2cc(S(=O)(=O)N3CCC(C(=O)NC4CCCCCCC4)CC3)ccc2N1 was read as UPR CHOP act -0.1, Jurkat NFkB inh 3.0, XBP1 UPR activ -3.9, 697 NFkB inh 13.6 and CRFR2-BP antag 68.5*.
For Cc1nc(Sc2ccccc2)c(C#N)cc1-c1ccccc1 the results were UPR CHOP act 1.7, Jurkat NFkB inh -19.6, XBP1 UPR activ 0.0, 697 NFkB inh 6.4 and CRFR2-BP antag 53.1*.
